Experimental data from different studies.
Each line is one published result; the experiments were not run side by side.
Cell line: 786-0
Observed: cell growth or viability

Compound	method	concentration	time	measurement	value
COc1ccc(C(=O)/C=C/c2cc3c(cc2Br)OCO3)cc1S(N)(=O)=O	SRB	10 µM	–	inhibition	140%
Cc1cc(C)n(C(=S)[S][Au][PH](CCCCCC[PH]([Au][S]C(=S)n2nc(C)cc2C)(c2ccccc2)c2ccccc2)(c2ccccc2)c2ccccc2)n1	–	–	–	GI50	3100 nM
CC1=CC(=O)C(C(C)C)=CC1=O	CCK-8	–	48 h	IC50	43000 nM
CC(C)c1c(Sc2ccc(C(=O)N[C@@H](CCC(=O)O)C(=O)O)cc2)[nH]c2nc(N)nc(N)c12	–	–	–	GI50	5580 nM
S=C([S][Au-][P+](CCCCCC[P+]([Au-][S]C(=S)n1cccn1)(c1ccccc1)c1ccccc1)(c1ccccc1)c1ccccc1)n1cccn1	–	–	–	GI50	9800 nM
COc1ccc(C(=O)/C=C/c2ccccc2Br)cc1S(N)(=O)=O	SRB	–	48 h	GI50	1800 nM
COc1cc(-c2ccc(-c3ccc(C(=N)N)nc3)s2)cc(OC)c1OC	–	–	–	GI50	2120 nM
CCCc1c(Sc2ccc(C(=O)N[C@@H](CCC(=O)O)C(=O)O)cc2)[nH]c2nc(N)nc(N)c12	–	–	–	GI50	≤ 10 nM
COc1cccc(Oc2ccccc2NC(=O)CNC(=O)c2cccc3ccccc23)c1	SRB	–	48 h	GI50	490 nM
COc1ccc(-c2ccc(-c3ccc(C(=N)N)nc3)s2)cc1Cl	–	–	–	GI50	2000 nM
CC(=O)O[C@H]1C(=O)[C@@]2(C)[C@H]([C@H](OC(=O)c3ccccc3)[C@]3(O)C[C@H](OC(=O)[C@H](O)[C@@H](NC(=O)c4ccccc4)c4ccccc4)C(C)=C1C3(C)C)[C@]1(OC(C)=O)CO[C@@H]1C[C@@H]2O	–	–	110 h	IC50	5 nM
